*1 amine or outer side, *2 acyl side, *3 side chain or, on linkers, in order; H or OH if unused. Where a SMILES comes first, the peptide text is derived from it. Bridges are numbered along the chain shown (N, C = ends). [ ]: non-standard residue; d: D form. The star is where a group is joined. hTyr(3S-OH,4S-OH,3'-OSO3H) = N[C@H](C(=O)O)[C@H](O)[C@@H](O)c1ccc(O)c(OS(=O)(=O)O)c1; Orn(4R-OH,5R-OH) = O=C([C@H](C[C@@H](O)[C@@H](O)N[*:3])N[*:1])[*:2]; Pro(3S-OH,4S-Me) = C[C@H]1CN[C@H](C(=O)O)[C@H]1O; X1 = CCCCCOc1ccc(-c2cc(-c3ccc(C(=O)*)cc3)no2)cc1; Gln(3R-OH) = NC(=O)C[C@@H](O)[C@H](N)C(=O)O; Hyp = O=C(O)[C@@H]1C[C@@H](O)CN1
Key:
Type in all cases: functional
Candida albicans [1] = assay: Antifungal activity against Candida albicans NCPF6525 after 24 hrs by EUCAST test
In short: (§1)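 EUCAST broth microdilution with aqueous doubling dilutions of drug. Inoculum grown overnight at 30°C in NGY, then added to MOPS-buffered RPMI 1640 with 2% glucose at an initial 10^5 yeasts/ml. Incubated 35°C for 24 h. MICs taken from triplicate spectrophotometric dose-response data as 50% and 80% growth-reduction endpoints.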

Candida albicans [2] = assay: Antifungal activity against Candida albicans T28 after 24 hrs by CLSI M27-A test
In short: (§2)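 CLSI M27-A broth microdilution with aqueous doubling dilutions of drug. Inoculum grown overnight at 30°C in NGY medium, then added to MOPS-buffered RPMI 1640 at an initial 10^3 yeasts/ml. Incubated 35°C for 24 h. MIC read visually as the lowest concentration giving a marked decrease in visible growth; paradoxical or trailing growth noted.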

Candida albicans [3] = assay: Antifungal activity against Candida albicans T28 after 24 hrs by EUCAST test; in short: as §1
Candida albicans [4] = assay: Antifungal activity against Candida albicans T32 after 24 hrs by EUCAST test; in short: as §1
Candida albicans [5] = assay: Antifungal activity against Candida albicans SC5314 after 24 hrs by CLSI M27-A test; conditions: SC5314, 24 h; in short: as §2
Candida albicans [6] = assay: Antifungal activity against Candida albicans SCS140136P after 24 hrs by CLSI M27-A test; in short: as §2
Candida albicans [7] = assay: Antifungal activity against Candida albicans SCS140136P after 24 hrs by EUCAST test; in short: as §1
Candida albicans [8] = assay: Antifungal activity against Candida albicans SCS67023C after 24 hrs by CLSI M27-A test; in short: as §2
Candida albicans [9] = assay: Antifungal activity against Candida albicans SCS67023C after 24 hrs by EUCAST test; in short: as §1
Candida albicans [10] = assay: Antifungal activity against Candida albicans SCS68858 after 24 hrs by CLSI M27-A test; in short: as §2
Candida albicans [11] = assay: Antifungal activity against Candida albicans SCS68858 after 24 hrs by EUCAST test; in short: as §1
Candida albicans [12] = assay: Antifungal activity against Candida albicans AM2003/0083 after 24 hrs by CLSI M27-A test; in short: as §2
Candida albicans [13] = assay: Antifungal activity against Candida albicans AM2003/0083 after 24 hrs by EUCAST test; in short: as §1
Candida albicans [14] = assay: Antifungal activity against Candida albicans B06-341 after 24 hrs by CLSI M27-A test; in short: as §2
Candida albicans [15] = assay: Antifungal activity against Candida albicans B06-341 after 24 hrs by EUCAST test; in short: as §1
Candida albicans [16] = assay: Antifungal activity against Candida albicans HK04M102095 after 24 hrs by CLSI M27-A test; in short: as §2
Candida albicans [17] = assay: Antifungal activity against Candida albicans JIMS101103 after 24 hrs by EUCAST test; in short: as §1
Candida albicans [18] = assay: Antifungal activity against Candida albicans JIMS132203 after 24 hrs by CLSI M27-A test; in short: as §2
Candida albicans [19] = assay: Antifungal activity against Candida albicans JIMS146204 after 24 hrs by CLSI M27-A test; in short: as §2
Candida albicans [20] = assay: Antifungal activity against Candida albicans JIMS146204 after 24 hrs by EUCAST test; in short: as §1
Candida albicans [21] = assay: Antifungal activity against Candida albicans NCPF6525 after 24 hrs by CLSI M27-A test; in short: as §2
Candida albicans [22] = assay: Antifungal activity against Candida albicans NR3 after 24 hrs by CLSI M27-A test; in short: as §2
Candida albicans [23] = assay: Antifungal activity against Candida albicans T25 after 24 hrs by CLSI M27-A test; in short: as §2
Candida albicans [24] = assay: Antifungal activity against Candida albicans T25 after 24 hrs by EUCAST test; in short: as §1
Candida albicans [25] = assay: Antifungal activity against Candida albicans T26 after 24 hrs by CLSI M27-A test; in short: as §2
Candida albicans [26] = assay: Antifungal activity against Candida albicans Y109 after 24 hrs by CLSI M27-A test; in short: as §2
Candida dubliniensis [27] = assay: Antifungal activity against Candida dubliniensis 75/043 after 24 hrs by EUCAST test; in short: as §1
Candida dubliniensis [28] = assay: Antifungal activity against Candida dubliniensis 910Aa after 24 hrs by EUCAST test; in short: as §1
Candida dubliniensis [29] = assay: Antifungal activity against Candida dubliniensis AMCC after 24 hrs by CLSI M27-A test; in short: as §2
Candida dubliniensis [30] = assay: Antifungal activity against Candida dubliniensis AMCC after 24 hrs by EUCAST test; in short: as §1
Candida dubliniensis [31] = assay: Antifungal activity against Candida dubliniensis Leic952 after 24 hrs by CLSI M27-A test
In short: (§3)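 Broth microdilution with echinocandins as aqueous doubling dilutions. Yeasts were grown overnight at 30°C in NGY and seeded at 10^3 yeasts/ml initial concentration in MOPS-buffered RPMI 1640, then incubated at 35°C for 24 h. The MIC was read visually as the lowest concentration giving a marked decrease in visible growth; paradoxical or trailing growth was noted.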

Candida dubliniensis [32] = assay: Antifungal activity against Candida dubliniensis Leic952 after 24 hrs by EUCAST test
In short: (§4)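 Yeasts were grown overnight at 30°C in NGY, then inoculated at 10^5 yeasts/ml initial concentration into MOPS-buffered RPMI 1640 with 2% glucose containing aqueous doubling dilutions of drug. Plates were held at 35°C for 24 h. MICs came from triplicate spectrophotometric dose-response data at 50% and 80% growth-reduction endpoints. Trailing meant a >100-fold gap between these endpoints; paradoxical meant regrowth ≥5% above the curve minimum.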

Candida dubliniensis [33] = assay: Antifungal activity against Candida dubliniensis SCS17154969-1 after 24 hrs by EUCAST test; in short: as §4
Candida dubliniensis [34] = assay: Antifungal activity against Candida dubliniensis SCS59662 after 24 hrs by CLSI M27-A test; in short: as §3
Candida dubliniensis [35] = assay: Antifungal activity against Candida dubliniensis SCS59662 after 24 hrs by EUCAST test; in short: as §4
Candida dubliniensis [36] = assay: Antifungal activity against Candida dubliniensis SCS65875C after 24 hrs by CLSI M27-A test; in short: as §3
Candida dubliniensis [37] = assay: Antifungal activity against Candida dubliniensis SCS65875C after 24 hrs by EUCAST test; in short: as §4
Candida dubliniensis [38] = assay: Antifungal activity against Candida dubliniensis FS after 24 hrs by CLSI M27-A test; in short: as §3
Candida dubliniensis [39] = assay: Antifungal activity against Candida dubliniensis FS after 24 hrs by EUCAST test; in short: as §4
Candida dubliniensis [40] = assay: Antifungal activity against Candida dubliniensis IK after 24 hrs by CLSI M27-A test; in short: as §3
Candida dubliniensis [41] = assay: Antifungal activity against Candida dubliniensis J930936 after 24 hrs by CLSI M27-A test; in short: as §3
Candida dubliniensis [42] = assay: Antifungal activity against Candida dubliniensis KR after 24 hrs by CLSI M27-A test; in short: as §3
Candida dubliniensis [43] = assay: Antifungal activity against Candida dubliniensis SCSBB417709 after 24 hrs by EUCAST test; in short: as §4
Candida dubliniensis [44] = assay: Antifungal activity against Candida dubliniensis ST after 24 hrs by CLSI M27-A test; in short: as §3
Candida dubliniensis [45] = assay: Antifungal activity against Candida dubliniensis ST after 24 hrs by EUCAST test; in short: as §4
Candida parapsilosis [46] = assay: Antifungal activity against Candida parapsilosis ATCC 22019 after 24 hrs by CLSI M27-A test; conditions: Lodderomyces parapsilosis, ATCC 22019, 24 h; in short: as §3
Candida parapsilosis [47] = assay: Antifungal activity against Candida parapsilosis ATCC 22019 after 24 hrs by EUCAST test; conditions: Lodderomyces parapsilosis, ATCC 22019, 24 h; in short: as §4

Measured: MIC50

CCCCCOc1ccc(-c2cc(-c3ccc(C(=O)N[C@H]4C[C@@H](O)[C@@H](O)NC(=O)[C@@H]5[C@@H](O)[C@@H](C)CN5C(=O)[C@H]([C@H](O)CC(N)=O)NC(=O)[C@H]([C@H](O)[C@@H](O)c5ccc(O)c(OS(=O)(=O)O)c5)NC(=O)[C@@H]5C[C@@H](O)CN5C(=O)[C@H]([C@@H](C)O)NC4=O)cc3)no2)cc1 [MICAFUNGIN] (X1-[Orn(4R-OH,5R-OH)]T[Hyp][hTyr(3S-OH,4S-OH,3'-OSO3H)][Gln(3R-OH)][Pro(3S-OH,4S-Me)]; lactam 1-C)
0.5 µg/mL: Candida parapsilosis [47]
1 µg/mL: Candida albicans [22] | Candida albicans [23] | Candida albicans [24] | Candida albicans [25]
0.063 µg/mL: Candida dubliniensis [32] | Candida dubliniensis [33] | Candida dubliniensis [39] | Candida dubliniensis [45]
0.25 µg/mL: Candida albicans [26] | Candida parapsilosis [46]
≤ 0.032 µg/mL: all other assays above
